ChEMBL document CHEMBL4715736, “Identification of anticancer agents based on the thieno[2,3-b]pyridine and 1H-pyrazole molecular scaffolds” (2016)

Legend:
Type in all cases: functional
Conditions in all cases: read-out: Activity
MDA-MB-468 = assay: Growth inhibition of human MDA-MB-468 cells assessed as cell growth at 10 uM incubated for 48 hrs by sulforhodamine B assay relative to control
Method in brief: (§1)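 Submitted to the NCI Developmental Therapeutics Program for the NCI60 human tumour cell line panel. First screen at a single 10 µM concentration. Read-out is growth relative to untreated control cells set at 100%.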

KM12 = assay: Growth inhibition of human KM12 cells assessed as cell growth at 10 uM incubated for 48 hrs by sulforhodamine B assay relative to control; method in brief: as §1
NCI-H23 = assay: Growth inhibition of human NCI-H23 cells assessed as cell growth at 10 uM incubated for 48 hrs by sulforhodamine B assay relative to control; method in brief: as §1
LOX IMVI = assay: Growth inhibition of human LOX IMVI cells assessed as cell growth at 10 uM incubated for 48 hrs by sulforhodamine B assay relative to control; method in brief: as §1
SNB-19 = assay: Growth inhibition of human SNB-19 cells assessed as cell growth at 10 uM incubated for 48 hrs by sulforhodamine B assay relative to control
Method in brief: (§2)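 Run by the NCI Developmental Therapeutics Program as part of its 60-line human tumour panel. Each compound tested at a single 10 µM dose. Growth expressed as % relative to untreated control cells (100%).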

OVCAR-4 = assay: Growth inhibition of human OVCAR-4 cells assessed as cell growth at 10 uM incubated for 48 hrs by sulforhodamine B assay relative to control; method in brief: as §2
A498 = assay: Growth inhibition of human A498 cells assessed as cell growth at 10 uM incubated for 48 hrs by sulforhodamine B assay relative to control
Method in brief: (§3)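 NCI Developmental Therapeutics Program NCI60 panel. Compounds that were active in the 10 µM one-dose screen went on to dose–response testing. Growth at each concentration is expressed relative to untreated control (100%). GI50 (concentration giving 50% of maximal inhibition of proliferation) and TGI (concentration giving total growth inhibition) were derived from the curves.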

SR = assay: Growth inhibition of human SR cells assessed as cell growth at 10 uM incubated for 48 hrs by sulforhodamine B assay relative to control; method in brief: as §2
K562 = assay: Growth inhibition of human K562 cells assessed as cell growth at 10 uM incubated for 48 hrs by sulforhodamine B assay relative to control; method in brief: as §1
M14 = assay: Growth inhibition of human M14 cells assessed as cell growth at 10 uM incubated for 48 hrs by sulforhodamine B assay relative to control; method in brief: as §1
SF-295 = assay: Growth inhibition of human SF-295 cells assessed as cell growth at 10 uM incubated for 48 hrs by sulforhodamine B assay relative to control; method in brief: as §2
ACHN = assay: Growth inhibition of human ACHN cells assessed as cell growth at 10 uM incubated for 48 hrs by sulforhodamine B assay relative to control
Method in brief: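 NCI Developmental Therapeutics Program NCI60 human tumour cell line panel, one-dose primary screen with every compound at 10 µM. Growth is expressed as % of untreated control cells (100%).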

SF-268 = assay: Growth inhibition of human SF-268 cells assessed as cell growth at 10 uM incubated for 48 hrs by sulforhodamine B assay relative to control; method in brief: as §2
PC-3 = assay: Growth inhibition of human PC-3 cells assessed as cell growth at 10 uM incubated for 48 hrs by sulforhodamine B assay relative to control; method in brief: as §2
RXF 393 = assay: Growth inhibition of human RXF 393 cells assessed as cell growth at 10 uM incubated for 48 hrs by sulforhodamine B assay relative to control; method in brief: as §2
SK-MEL-28 = assay: Growth inhibition of human SK-MEL-28 cells assessed as cell growth at 10 uM incubated for 48 hrs by sulforhodamine B assay relative to control; method in brief: as §2
OVCAR-3 = assay: Growth inhibition of human OVCAR-3 cells assessed as cell growth at 10 uM incubated for 48 hrs by sulforhodamine B assay relative to control; method in brief: as §2
UACC-62 = assay: Growth inhibition of human UACC-62 cells assessed as cell growth at 10 uM incubated for 48 hrs by sulforhodamine B assay relative to control; method in brief: as §2
UO-31 = assay: Growth inhibition of human UO-31 cells assessed as cell growth at 10 uM incubated for 48 hrs by sulforhodamine B assay relative to control; method in brief: as §2
COLO 205 = assay: Growth inhibition of human COLO 205 cells assessed as cell growth at 10 uM incubated for 48 hrs by sulforhodamine B assay relative to control; method in brief: as §3
HCT-116 = assay: Growth inhibition of human HCT-116 cells assessed as cell growth at 10 uM incubated for 48 hrs by sulforhodamine B assay relative to control; method in brief: as §1
RPMI-8226 = assay: Growth inhibition of human RPMI-8226 cells assessed as cell growth at 10 uM incubated for 48 hrs by sulforhodamine B assay relative to control; method in brief: as §2
IGROV-1 = assay: Growth inhibition of human IGROV-1 cells assessed as cell growth at 10 uM incubated for 48 hrs by sulforhodamine B assay relative to control; method in brief: as §1
NCI-H322M = assay: Growth inhibition of human NCI-H322M cells assessed as cell growth at 10 uM incubated for 48 hrs by sulforhodamine B assay relative to control; method in brief: as §1
HCC 2998 = assay: Growth inhibition of human HCC 2998 cells assessed as cell growth at 10 uM incubated for 48 hrs by sulforhodamine B assay relative to control; method in brief: as §3
SW-620 = assay: Growth inhibition of human SW-620 cells assessed as cell growth at 10 uM incubated for 48 hrs by sulforhodamine B assay relative to control; method in brief: as §2
NCI-H226 = assay: Growth inhibition of human NCI-H226 cells assessed as cell growth at 10 uM incubated for 48 hrs by sulforhodamine B assay relative to control; method in brief: as §1
OVCAR-8 = assay: Growth inhibition of human OVCAR-8 cells assessed as cell growth at 10 uM incubated for 48 hrs by sulforhodamine B assay relative to control; method in brief: as §2
SK-MEL-5 = assay: Growth inhibition of human SK-MEL-5 cells assessed as cell growth at 10 uM incubated for 48 hrs by sulforhodamine B assay relative to control; method in brief: as §2
A549 = assay: Growth inhibition of human A549/ATCC cells assessed as cell growth at 10 uM incubated for 48 hrs by sulforhodamine B assay relative to control; method in brief: as §3
SN12C = assay: Growth inhibition of human SN12C cells assessed as cell growth at 10 uM incubated for 48 hrs by sulforhodamine B assay relative to control; method in brief: as §2
OVCAR-5 = assay: Growth inhibition of human OVCAR-5 cells assessed as cell growth at 10 uM incubated for 48 hrs by sulforhodamine B assay relative to control; method in brief: as §2
MDA-MB-435 = assay: Growth inhibition of human MDA-MB-435 cells assessed as cell growth at 10 uM incubated for 48 hrs by sulforhodamine B assay relative to control; method in brief: as §1
U-251 = assay: Growth inhibition of human U-251 cells assessed as cell growth at 10 uM incubated for 48 hrs by sulforhodamine B assay relative to control; method in brief: as §2
Malme-3M = assay: Growth inhibition of human Malme-3M cells assessed as cell growth at 10 uM incubated for 48 hrs by sulforhodamine B assay relative to control; method in brief: as §1

SMILES	growth at 10 µM (MDA-MB-468) [%]	growth at 10 µM (KM12) [%]	growth at 10 µM (NCI-H23) [%]	growth at 10 µM (LOX IMVI) [%]	growth at 10 µM (SNB-19) [%]	growth at 10 µM (A498) [%]	growth at 10 µM (SR) [%]	growth at 10 µM (K562) [%]	growth at 10 µM (M14) [%]	growth at 10 µM (ACHN) [%]	growth at 10 µM (SF-268) [%]	growth at 10 µM (PC-3) [%]	growth at 10 µM (RXF 393) [%]	growth at 10 µM (SK-MEL-28) [%]	growth at 10 µM (UACC-62) [%]	growth at 10 µM (UO-31) [%]	growth at 10 µM (COLO 205) [%]	growth at 10 µM (HCT-116) [%]	growth at 10 µM (RPMI-8226) [%]	growth at 10 µM (IGROV-1) [%]	further results
CC(=O)c1ccc2c(N)c(C(=O)Nc3ccccc3)sc2n1	87.4	110	99.2	105	105	70.3	86.5	95	109	102	112	97.4	100	108	115	103	105	108	89	113	growth at 10 µM (OVCAR-4): 84.2%; growth at 10 µM (SF-295): 108%; growth at 10 µM (OVCAR-3): 119%; growth at 10 µM (NCI-H322M): 114%; growth at 10 µM (HCC 2998): 106%; growth at 10 µM (SW-620): 99.4%; growth at 10 µM (NCI-H226): 93.4%; growth at 10 µM (OVCAR-8): 100%; growth at 10 µM (SK-MEL-5): 98.5%; growth at 10 µM (A549): 89%; growth at 10 µM (SN12C): 110%; growth at 10 µM (OVCAR-5): 113%; growth at 10 µM (MDA-MB-435): 106%
CC(=O)c1cccc(NC(=O)c2sc3nc4c(cc3c2N)C(=O)CCC4)c1	82.8	95.2	98.8	106	99.5	86.9	91.1	79.8	100	103	110	96.3	104	92.4	98.4	99.7	100	108	92.7	96.2	growth at 10 µM (OVCAR-4): 88.1%; growth at 10 µM (SF-295): 90.8%; growth at 10 µM (OVCAR-3): 120%; growth at 10 µM (NCI-H322M): 111%; growth at 10 µM (HCC 2998): 97.7%; growth at 10 µM (SW-620): 98.4%; growth at 10 µM (NCI-H226): 102%; growth at 10 µM (OVCAR-8): 101%; growth at 10 µM (SK-MEL-5): 96%; growth at 10 µM (A549): 92.8%; growth at 10 µM (SN12C): 109%; growth at 10 µM (OVCAR-5): 106%; growth at 10 µM (MDA-MB-435): 66.8%
Nc1c(C(=O)N(c2ccccc2)c2ccccc2)sc2nc3c(cc12)C(=O)CCC3	106	79	101	94.3	104	76.3	55.6	113	94.2	110	99.8	103	111	116	109	87	109	94.2	94.8	103	growth at 10 µM (SF-295): 107%; growth at 10 µM (OVCAR-3): 107%; growth at 10 µM (NCI-H322M): 102%; growth at 10 µM (HCC 2998): 116%; growth at 10 µM (SW-620): 89.3%; growth at 10 µM (NCI-H226): 104%; growth at 10 µM (OVCAR-8): 105%; growth at 10 µM (SK-MEL-5): 102%; growth at 10 µM (A549): 90.2%; growth at 10 µM (SN12C): 101%; growth at 10 µM (OVCAR-5): 130%; growth at 10 µM (MDA-MB-435): 110%
CC(C)N1CCc2nc3sc(C(=O)Nc4ccccc4)c(N)c3cc2C1	95.6	101	97.9	102	105	67.5	86.6	97.8	108	100	113	81.9	102	108	103	87.8	102	102	98.2	100	growth at 10 µM (OVCAR-4): 105%; growth at 10 µM (SF-295): 105%; growth at 10 µM (U-251): 92.7%; growth at 10 µM (OVCAR-3): 108%; growth at 10 µM (NCI-H322M): 108%; growth at 10 µM (HCC 2998): 110%; growth at 10 µM (SW-620): 96.4%; growth at 10 µM (NCI-H226): 94.8%; growth at 10 µM (OVCAR-8): 95.9%; growth at 10 µM (SK-MEL-5): 95%; growth at 10 µM (A549): 89.8%; growth at 10 µM (SN12C): 106%; growth at 10 µM (OVCAR-5): 90.2%; growth at 10 µM (MDA-MB-435): 94%
O=S(=O)(c1ccc(Br)cc1)n1ccc(-c2ccc(OCCCF)cc2)n1	39.8	104	80.3	100	95.5	91.1	75.2	55.6	97.1	94.1	98.5	79.5	92.7	93.4	59.9	69.1	102	78.7	77.1	89	growth at 10 µM (OVCAR-4): 71.1%; growth at 10 µM (U-251): 90.7%; growth at 10 µM (Malme-3M): 89%; growth at 10 µM (NCI-H322M): 104%; growth at 10 µM (HCC 2998): 90.3%; growth at 10 µM (SW-620): 107%; growth at 10 µM (NCI-H226): 80.6%; growth at 10 µM (OVCAR-8): 95.1%; growth at 10 µM (SK-MEL-5): 75.4%; growth at 10 µM (A549): 75.7%; growth at 10 µM (SN12C): 87%; growth at 10 µM (OVCAR-5): 103%; growth at 10 µM (MDA-MB-435): 98.2%
Cc1cccc(NC(=O)c2sc3nc4c(cc3c2N)CN(Cc2ccccc2)CC4)c1	94.8	96.4	100	95.8	110	85.1	95	109	106	102	103	98	103	103	110	98.4	104	92.6	101	102	growth at 10 µM (OVCAR-4): 105%; growth at 10 µM (SF-295): 110%; growth at 10 µM (U-251): 85.4%; growth at 10 µM (OVCAR-3): 116%; growth at 10 µM (NCI-H322M): 103%; growth at 10 µM (HCC 2998): 104%; growth at 10 µM (SW-620): 96.8%; growth at 10 µM (NCI-H226): 100%; growth at 10 µM (OVCAR-8): 98.2%; growth at 10 µM (SK-MEL-5): 103%; growth at 10 µM (A549): 84.2%; growth at 10 µM (SN12C): 107%; growth at 10 µM (OVCAR-5): 104%; growth at 10 µM (MDA-MB-435): 94.5%
